Experimental data reported in ChEMBL document CHEMBL3351588, “Design, synthesis and biological evaluation of N-alkyl or aryl substituted isoindigo derivatives as potential dual cyclin-dependent kinase 2 (CDK2)/glycogen synthase kinase 3β (GSK-3β) phosphorylation inhibitors” (Eur J Med Chem, 2014).

What was measured:
K562 [1] = test: Cytotoxicity against human K562 cells after 48 hrs by SRB assay; type: functional, cell-based; details: K562, 48 h
Method in brief: (§1)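 Cells seeded at 5 × 10³ per well and allowed to attach for 12 h, then exposed to a range of drug concentrations in their own medium for 48 h. Fixed with ice-cold TCA for 1 h at 4 °C, washed, then stained with 0.4% SRB for 30 min at room temperature. IC50 is the mean of three independent experiments.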

MGC-803 = test: Cytotoxicity against human MGC803 cells after 48 hrs by SRB assay; type: functional, cell-based; details: MGC-803, 48 h; method in brief: as §1
A549 = test: Cytotoxicity against human A549 cells after 48 hrs by SRB assay; type: functional, cell-based; details: A549, 48 h; method in brief: as §1
L1210 = test: Cytotoxicity against mouse L1210 cells after 48 hrs by SRB assay; type: functional, cell-based; details: L1210, 48 h; method in brief: as §1
[2] = Cytotoxicity against human VEC cells after 48 hrs by SRB assay; type: cell-based; method in brief: as §1
[3] = Cytotoxicity against human HCT116 cells after 48 hrs by SRB assay; type: functional, cell-based; details: HCT-116, 48 h; method in brief: as §1
HeLa = test: Cytotoxicity against human HeLa cells after 48 hrs by SRB assay; type: functional, cell-based; method in brief: as §1
K562 [4] = test: Induction of cell cycle arrest in human K562 cells assessed as accumulation at G2/M phase at 10 uM after 24 hrs by propidium iodide staining based flow cytometry (reference value: 18.96%); type: functional
K562 [5] = test: Induction of cell cycle arrest in human K562 cells assessed as accumulation at G0/G1 phase at 10 uM after 24 hrs by propidium iodide staining based flow cytometry (reference value: 36.14%); type: functional
K562 [6] = test: Induction of cell cycle arrest in human K562 cells assessed as accumulation at S phase at 10 uM after 24 hrs by propidium iodide staining based flow cytometry (reference value: 44.90%); type: functional

Structure (SMILES) | IC50 (K562 [1]) [µM] | IC50 (MGC-803) [µM] | IC50 (A549) [µM] | IC50 (L1210) [µM] | IC50 [2] [µM] | IC50 [3] [µM] | IC50 (HeLa) [µM] | Activity (K562 [4]) [%] | Activity (K562 [5]) [%] | Activity (K562 [6]) [%]
CC(C)CN1C(=O)/C(=C2/C(=O)Nc3ccccc32)c2ccccc21 | 74.4 | > 200 | 52.8 | 73.8 | 97.4 | 62.2 | > 200 |  |  | 
CC(=O)N1C(=O)/C(=C2/C(=O)N(C(C)=O)c3ccccc32)c2ccccc21 | > 200 | > 200 | > 200 | > 200 | > 200 | > 200 | > 200 |  |  | 
CCN1C(=O)/C(=C2/C(=O)Nc3ccccc32)c2ccccc21 | > 200 | 67.2 | 61 | 47.5 | 73 | 51 | 194 |  |  | 
O=C1Nc2ccccc2/C1=C1\C(=O)N(CCc2ccccc2)c2ccccc21 | 17.1 | > 200 | 85.4 | 158 | 184 | 85.2 | > 200 |  |  | 
O=C1Nc2ccccc2/C1=C1\C(=O)N(c2ccc(F)cc2)c2ccccc21 | > 200 | 108 | 22.6 | > 200 | 93.5 | 40.1 | > 200 |  |  | 
CN1C(=O)/C(=C2/C(=O)Nc3ccccc32)c2ccccc21 [MEISOINDIGO] | 23.3 | 128 | 57.3 | 167 | 122 | 27 | 15.7 | 10.25 | 32.25 | 57.5
CC(C)N1C(=O)/C(=C2/C(=O)Nc3ccccc32)c2ccccc21 | > 200 | 176 | 183 | > 200 | > 200 | 149 | > 200 |  |  | 
CCCCN1C(=O)/C(=C2/C(=O)Nc3ccccc32)c2ccccc21 | 114 | 87.9 | 30.2 | 75.4 | 58.1 | 34.2 | 80.7 |  |  | 
